From the array DNA melting data of Ke et al. (doi:10.1101/2024.01.08.574731)

Columns and labels:
[1] = melting temperature; fluorescence melt of hairpins on a sequencing array, two-state fit, raised by 9.35 °C to match UV melts; settings: sodium 0.088 M
Procedure, shortened: (§1)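 In 50 mM Na-HEPES pH 8.0 containing 25 mM NaCl, hairpins from the library on a sequenced MiSeq flow cell were imaged for Cy3 fluorescence at 2.5 °C steps up to 60 °C, with Cy3 and quencher oligos annealed. After normalisation to pre-quench Cy3 and to control constructs, two-state fits with bootstrapping gave melting temperature and folding enthalpy. Four replicates were combined by inverse-variance weighting, and fitted temperatures were shifted up by 9.35 °C to match UV melts.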

[2] = folding enthalpy; higher = less favourable; fluorescence melt of hairpins on a sequencing array, two-state fit; settings: sodium 0.088 M
Procedure, shortened: as §1

Sequence | Tm [1] [°C] | folding enthalpy [2] [kcal/mol]
GGCCGCGAAAGCGAAGCC ((((((....)))..))) | 58.9 | -27.7
GTAACCGGAAACGATTAC ((((.((....)).)))) | 36.4 | -25.3
GATTCCGGAAACGGAACC (.(((((....))))).) | 40.1 | -13.6
GGGCACGAAAGTGTTCCC ((((((....)))..))) | 46.1 | -17.7
GATCATCTAGATGATC ((((((....)))))) | 52.7 | -43.8
GATCAGTAGCCTGATC ((((((....)))))) | 49.6 | -31.4
GCGCGCGAAAGCGGACGC ((((((....)))..))) | 64.9 | -16.5
GTTCGCGAAAGCGAAAAC ((((((....)))..))) | 47.4 | -9.22
AGATCGAAAGATCT (((((....))))) | 50.9 | -23.2
GATCACGTGAGTGATC ((((((....)))))) | 69.2 | -28.4
GCCCCGCGAAAGCCGTGC ((.(.((....)).).)) | 27.7 | -15.5
GCAGATCCGAAAGGATGC (((..(((....)))))) | 45.2 | -16.3
GGTCACACGAAAGTGACC (((..(((....)))))) | 58.2 | -35.5
GCTTCGCGAAAGCCATGC ((.(.((....)).).)) | 34.6 | -9.05
GCGTACCCACGC ((((....)))) | 53.1 | -21.2
GACTGCGGAAACGCGGTC (((.(((....))).))) | 63.5 | -34.1
GGGGTACGAAAGTAACCC (((.(((....))).))) | 60.9 | -34.1
GCCGACGAAAGTCGTGGC ((((((....)))..))) | 57 | -16.3
GGTAGCGAAAGCTACACC ((((((....)))..))) | 50.5 | -9.32
GAGGGCACGAAAGTGCTC (((..(((....)))))) | 44 | -7.41
GGCTCAGGAAACTGAGTC (.(((((....))))).) | 52.6 | -40.2
GTACTCCGAAAGGATAC (((.(((....)))))) | 36.9 | -21.6
GTACCCGGAAACGAGTAC ((((.((....)).)))) | 41.1 | -25.8

Sequence | Tm [1] [°C] | folding enthalpy [2] [kcal/mol]
GCTTGCCCGAAAGGGAGC (((..(((....)))))) | 48.1 | -14.7
GTCGAGCGAAAGCTGGAC (((.(((....))).))) | 56.1 | -28.9
GAAGGCACGAAAGTGTTC (((..(((....)))))) | 24.6 | -9.46
GTAGCCCGAAAGGGTTAC (((.(((....))).))) | 60.2 | -25.4
GCGATTATCGC ((((...)))) | 49 | -20.9
GACTCCCGAAAGGGTGTC (((.(((....))).))) | 58.3 | -33.1
GAAGCCCGAAAGGGTTTC (((.(((....))).))) | 56.2 | -34.4
GGCGTCCGAAAGGAAGCC (((.(((....))).))) | 67 | -34.7
GGCAAGGGAAACCTTGTC (.(((((....))))).) | 50.6 | -31.7
GACATTGGAAACAATGTC (((((((....))))))) | 56.6 | -44.1
GTACAGTCGAAAGACTAC (((..(((....)))))) | 29.7 | -10.2
GTCACCCGAAAGGGAGAC (((.(((....))).))) | 57.2 | -33.6
GCCGGGCGAAAGCTGGGC (((..((....))..))) | 61.2 | -26.3
GCGGAAGGCCGC ((((....)))) | 53.1 | -21.7
GTGCCCGAAAGGGTCCAC ((((((....)))..))) | 41 | -10.3
GTAATTGGAAACAATTGC (.(((((....))))).) | 39.2 | -26.5
GATCGAATAGTCGATC ((((((....)))))) | 48.8 | -34.8
GGCTACGAAAGTAGGCC ((((((....))).))) | 57.6 | -17.3
GCCGTCGAAAGACCAGGC ((((((....)))..))) | 48.9 | -17.5
GTATTGGGAAACCAATGC (.(((((....))))).) | 44.3 | -26.9
GATTTCCGAAAGGACATC (((.(((....))).))) | 38 | -27.1
GTATCCGAAAGGAACTAC ((((((....)))..))) | 33.4 | -14.3
GCTCTCGCGAAAGCGAGC (((..(((....)))))) | 38.3 | -4.57

Sequence | Tm [1] [°C] | folding enthalpy [2] [kcal/mol]
GCGCAAGGAAACTCACGC (((..((....))..))) | 28.4 | -15
GGTTCGGGAAACCGGATC (.(.(((....))).).) | 38.2 | -18.3
GGGGGTGGAAACGCCCCC (((((.(....).))))) | 66.9 | -28.9
GCACTACCGAAAGGTTGC (((..(((....)))))) | 39.6 | -15.9
GCATCATCGAAAGATTGC (((..(((....)))))) | 30.8 | -19.8
GTACCCGGAAACGGGTGC (.(((((....))))).) | 60.1 | -20.1
GTAGACGAAAGTCTAC ((((((....)))))) | 62 | -35.9
GGAAGCGGAAACGCCTCC (((.(((....))).))) | 45.6 | -20
GACGGTGGAAACACCGCC (.(((((....))))).) | 50.4 | -12.7
GATGTGCCGAAAGGCATC (((..(((....)))))) | 36.1 | -8.04
GCGTTTCAACGC ((((....)))) | 60.2 | -27.6
GCATAGCGAAAGCTGAGC ((..(((....)))..)) | 46 | -15.7
GCGAATGGAAACGTTTGC ((.((.(....).)).)) | 36 | -30.7
GTTAGGGGAAACCCTAGC (.(((((....))))).) | 40.7 | -21.5
GGCCGCCGAAAGGCAGCC (((.(((....))).))) | 67.4 | -25.5
GTTCAGGGAAACCTGGAC ((.((((....)))).)) | 48.9 | -29.6
GACTTGGGAAACCAGGTC (((.(((....))).))) | 46.4 | -37
GATCCCAGATGGGATC ((((((....)))))) | 57.6 | -34.1
GAGGCTGGAAACAGTCTC (((.(((....))).))) | 52.6 | -35.8
GTCGCGGCGAAAGCCGAC (((..(((....)))))) | 42.2 | -7.7
GTGTGCGGAAACGTGCAC (((..((....))..))) | 52.9 | -38.2
GTCATAGGAAACTACGAC (((.(((....))).))) | 30.8 | -16.5
GGGAGCCGAAAGGCACCC (((.(((....))).))) | 67.1 | -29.5

Sequence | Tm [1] [°C] | folding enthalpy [2] [kcal/mol]
GTCTCGCGAAAGCGTGAC (((.(((....))).))) | 60.7 | -28.6
GTTATCGAAAGATAAC ((((((....)))))) | 53.1 | -42.8
GAGCAACGAAAGTTACTC (((.(((....))).))) | 42.9 | -26.2
GCTTCTGGAAACGGAAGC (((((.(....).))))) | 51.6 | -46.4
GTACTCGAAAGAGTTAC ((((((....))).))) | 38.9 | -14.8
GCAATCGAAAGATTGC ((((((....)))))) | 64 | -42.2
GCGATAAATCGC ((((....)))) | 49.8 | -19.3
GATCCGCGTCGGATC ((((((...)))))) | 57.3 | -35.6
GCAACACGAAAGTGATGC (((.(((....))).))) | 59 | -38.9
GCCGAGCGAAAGCTTAGC ((..(((....)))..)) | 39.9 | -14.7
CGGCCGGAAACGGGCCG ((((((....))).))) | 66.9 | -20
GCAGGGCGAAAGCCTTGC (((.(((....))).))) | 61.2 | -40.3
GGGCCCGAAAGGGTTCCC ((((((....)))..))) | 51.5 | -15.2
GATTCCGAAAGGATATC ((((((....))).))) | 39.5 | -20.7
GCTTCGCGAAAGCGTAGC (((.(((....))).))) | 55.7 | -42.6
GCATTTCGAAAGAATTGC (((.(((....))).))) | 47.1 | -33.7
GATCGACAGTCGATC ((((((...)))))) | 49.8 | -40.4
GCGGCCGGAAACGGCCAC (.(((((....))))).) | 53 | -9.59
CGATACGGAAACGTTCG (((.(((....)))))) | 42.3 | -28.6
GGTGTCGAAAGACGACC ((((((....))).))) | 52.6 | -19.9
GCACCGCGAAAGCCGTGC ((((.((....)).)))) | 62.2 | -31.1
GCGTGTGGAAACGCACGC (((((.(....).))))) | 67.3 | -34.5
GTCCAAGGAAACCTGGAC (((((.(....).))))) | 46.8 | -27.7
